The values that follow come from ChEMBL document CHEMBL1641369, “The synthesis and biological evaluation of 2-(3-methyl or 3-phenylisoxazol-5-yl)-3-aryl-8-thiabicyclo[3.2.1]octanes” (Bioorg Med Chem Lett, 2011).

pIC50: −log10 of the molar value.

The target of assay [1] is Sodium-dependent dopamine transporter (Homo sapiens, UniProt Q01959). As to the kind of experiment: Displacement of [3H]WIN35428 from human DAT transfected cell membrane. A general note: Loss of bound radioactivity is the signal in a displacement assay; it reports binding, not function.
Sequence of Sodium-dependent dopamine transporter (Q01959 whole entry): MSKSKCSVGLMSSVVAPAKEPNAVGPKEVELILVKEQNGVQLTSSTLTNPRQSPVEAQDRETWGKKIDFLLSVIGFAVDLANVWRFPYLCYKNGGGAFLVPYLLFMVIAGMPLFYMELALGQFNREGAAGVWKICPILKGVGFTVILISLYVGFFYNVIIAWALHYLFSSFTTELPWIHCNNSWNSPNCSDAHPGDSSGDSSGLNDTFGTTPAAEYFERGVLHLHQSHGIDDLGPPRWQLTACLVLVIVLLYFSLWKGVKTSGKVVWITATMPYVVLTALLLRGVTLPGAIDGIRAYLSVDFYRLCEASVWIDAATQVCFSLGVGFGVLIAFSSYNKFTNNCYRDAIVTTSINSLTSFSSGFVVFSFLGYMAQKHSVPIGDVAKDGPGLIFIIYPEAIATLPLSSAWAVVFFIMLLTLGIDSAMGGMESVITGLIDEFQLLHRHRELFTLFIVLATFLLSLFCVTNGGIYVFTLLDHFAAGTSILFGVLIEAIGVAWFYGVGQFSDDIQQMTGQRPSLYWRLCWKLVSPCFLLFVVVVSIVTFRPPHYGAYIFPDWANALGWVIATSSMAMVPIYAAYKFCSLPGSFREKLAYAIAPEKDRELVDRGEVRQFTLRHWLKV
The target of assay [2] is Sodium-dependent serotonin transporter (Homo sapiens, UniProt P31645). As to the kind of experiment: Displacement of [3H]citalopram from human SERT expressed in HEK293 cell membrane. The class given is cell membranes. The method in brief:
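Human SERT was labelled with [3H]citalopram at a fixed concentration and competed against a range of test-drug concentrations. Nonspecific binding was measured with fluoxetine at 10 μM. IC50 reported as mean ± SEM of at least three independent experiments, each run in triplicate. Some entries are screening data from replicate triplicate experiments.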

Sequence of Sodium-dependent serotonin transporter (P31645 whole entry): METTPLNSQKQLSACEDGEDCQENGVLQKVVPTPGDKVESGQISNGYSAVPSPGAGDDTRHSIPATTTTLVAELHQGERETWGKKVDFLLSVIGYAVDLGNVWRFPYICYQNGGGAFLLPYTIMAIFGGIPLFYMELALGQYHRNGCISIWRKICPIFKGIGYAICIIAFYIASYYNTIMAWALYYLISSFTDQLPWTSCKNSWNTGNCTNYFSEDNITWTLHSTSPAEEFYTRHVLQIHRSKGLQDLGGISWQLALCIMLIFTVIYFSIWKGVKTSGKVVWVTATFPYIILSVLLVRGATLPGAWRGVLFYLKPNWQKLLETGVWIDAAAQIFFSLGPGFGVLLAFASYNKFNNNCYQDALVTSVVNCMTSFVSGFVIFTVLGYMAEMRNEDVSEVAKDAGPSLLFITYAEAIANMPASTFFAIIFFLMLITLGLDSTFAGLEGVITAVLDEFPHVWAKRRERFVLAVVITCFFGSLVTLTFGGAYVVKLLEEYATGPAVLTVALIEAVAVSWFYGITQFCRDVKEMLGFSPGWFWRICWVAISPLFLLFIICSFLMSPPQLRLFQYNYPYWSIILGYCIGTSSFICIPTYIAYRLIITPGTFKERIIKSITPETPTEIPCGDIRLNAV

Take `Cc1cc([C@@H]2C3CCC(C[C@H]2c2ccc(Cl)cc2)S3)on1` (stereo partly specified): the pIC50 (commonly the negative decadic logarithm of the IC50, by convention in mol/L) in assay [1] is 7.49; in assay [2], below 5.15.
Regarding `Fc1ccc([C@@H]2CC3CCC(S3)C2c2cc(-c3ccccc3)no2)cc1` (stereo partly specified), the negative-log IC50 (pIC50) is 6.34 in assay [1] and below 5.00 in assay [2].
For `Cc1cc(C2=C(c3ccc(Cl)cc3)CC3CCC2S3)on1` (stereo unspecified) the same measures were 6.81 and below 5.00.
For `Clc1ccc([C@@H]2CC3CCC(S3)C2c2cc(-c3ccccc3)no2)cc1Cl` (stereo partly specified) the same measures were 6.30 and below 5.00.
The like results for `Cc1cc(C2=C(c3ccccc3)CC3CCC2S3)on1` (stereo unspecified) were, in that order, below 5.70 and below 5.00.
As for `Brc1ccc(C2=C(c3cc(-c4ccccc4)no3)C3CCC(C2)S3)cc1` (stereo unspecified), the pIC50 is 6.90 in assay [1] and below 5.00 in assay [2].
For `Cc1cc(C2=C(c3ccc(Cl)c(Cl)c3)CC3CCC2S3)on1` (stereo unspecified) the same measures were 7.16 and below 5.00.
For `Fc1ccc(C2=C(c3cc(-c4ccccc4)no3)C3CCC(C2)S3)cc1` (stereo unspecified) the same measures were below 5.70 and below 5.00.
As for `Clc1ccc(C2=C(c3cc(-c4ccccc4)no3)C3CCC(C2)S3)cc1` (stereo unspecified), the pIC50 in assay [1] was 7.18; in assay [2], below 5.00.
For `Cc1cc(C2=C(c3ccc(Br)cc3)CC3CCC2S3)on1` (stereo unspecified) the same measures were 6.86 and below 5.00.
The like results for `Cc1cc([C@@H]2C3CCC(C[C@H]2c2ccc(F)cc2)S3)on1` (stereo partly specified) were, in that order, 7.66 and below 5.00.
The like results for `Cc1cc([C@@H]2C3CCC(C[C@@H]2c2ccc(Cl)cc2)S3)on1` (stereo partly specified) were, in that order, 8.14 and below 6.00.
`Cc1cc([C@@H]2C3CCC(C[C@H]2c2ccc(Br)cc2)S3)on1` (stereo partly specified): the results for the negative logarithm of the IC50 (pIC50) in assay [1] and in assay [2] were 7.33 and below 5.40, respectively.
The like results for `c1ccc(-c2cc(C3C4CCC(C[C@H]3c3ccccc3)S4)on2)cc1` (stereo partly specified) were, in that order, below 6.00 and below 5.00.
For `Cc1cc([C@@H]2C3CCC(C[C@@H]2c2ccc(Cl)c(Cl)c2)S3)on1` (stereo partly specified) the same measures were 7.36 and 6.12.
Regarding `Cc1cc(C2=C(c3ccc(F)cc3)CC3CCC2S3)on1` (stereo unspecified), the pIC50 in assay [1] was below 6.00; in assay [2], below 5.00.
For `Cc1cc([C@@H]2C3CCC(C[C@H]2c2ccccc2)S3)on1` (stereo partly specified) the same measures were 7.19 and below 5.00.
The like results for `Fc1ccc([C@H]2CC3CCC(S3)C2c2cc(-c3ccccc3)no2)cc1` (stereo partly specified) were, in that order, 7.31 and below 5.00.
The like results for `Brc1ccc([C@@H]2CC3CCC(S3)C2c2cc(-c3ccccc3)no2)cc1` (stereo partly specified) were, in that order, 6.62 and below 5.00.
Regarding `Clc1ccc([C@@H]2CC3CCC(S3)C2c2cc(-c3ccccc3)no2)cc1` (stereo partly specified), the negative logarithm of the IC50 (pIC50) in assay [1] was 6.89; in assay [2], below 5.00.
On to `Cc1cc([C@@H]2C3CCC(C[C@@H]2c2ccccc2)S3)on1` (stereo partly specified), for which the pIC50 in assay [1] was 7.92; in assay [2] it was below 5.00.
The like results for `Clc1ccc([C@H]2CC3CCC(S3)C2c2cc(-c3ccccc3)no2)cc1Cl` (stereo partly specified) were, in that order, 6.57 and below 5.00.
In the case of `c1ccc(-c2cc(C3C4CCC(C[C@@H]3c3ccccc3)S4)on2)cc1` (stereo partly specified), the values for the pIC50 in assay [1] and in assay [2] were 6.80 and below 5.00, respectively.
The like results for `Clc1ccc(C2=C(c3cc(-c4ccccc4)no3)C3CCC(C2)S3)cc1Cl` (stereo unspecified) were, in that order, 6.48 and below 5.00.
For `c1ccc(C2=C(c3cc(-c4ccccc4)no3)C3CCC(C2)S3)cc1` (stereo unspecified) the same measures were below 5.30 and below 5.00.
The like results for `Cc1cc([C@@H]2C3CCC(C[C@@H]2c2ccc(Br)cc2)S3)on1` (stereo partly specified) were, in that order, 7.85 and 6.12.
Consider `Cc1cc([C@@H]2C3CCC(C[C@@H]2c2ccc(F)cc2)S3)on1` (stereo partly specified), for which the negative logarithm of the IC50 (pIC50) in assay [1] is 8.15; in assay [2], below 6.00.
`Cc1cc([C@@H]2C3CCC(C[C@H]2c2ccc(Cl)c(Cl)c2)S3)on1` (stereo partly specified): the results for the pIC50 in assay [1] and in assay [2] were 6.99 and below 5.70, respectively.
